Active and inactive are the calls of the source. The calls are words filed in the database; no cut-off is given here.

By Ki is commonly meant the dissociation constant of the complex between target and ligand, obtained from inhibition or displacement.

Test [1] deals with T1, Ribonuclease pancreatic (Bos taurus, UniProt P61823).
T1 sequence (P61823 whole entry): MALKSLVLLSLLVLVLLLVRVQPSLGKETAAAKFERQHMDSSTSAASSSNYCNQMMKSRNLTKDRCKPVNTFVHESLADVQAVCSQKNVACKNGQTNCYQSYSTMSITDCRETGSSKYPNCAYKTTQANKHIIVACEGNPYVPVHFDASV
Kind of test: Inhibition of bovine pancreatic RNase A by spectrophotometric method. Summed up: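 Bovine pancreatic RNase A; spectrophotometric initial-velocity assay with 2′,3′-cCMP substrate in 0.1 M Mes-NaOH pH 6.0, 0.1 M NaCl. Ki taken from Dixon plots (1/V vs [I]) by the competitive equation; at least three repeats per set.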

In test [2] the target is T2, Ribonuclease pancreatic (Bos taurus) (UniProt P61823).
T2 sequence (whole entry): T1 sequence (P61823 whole entry)
The experiment in a line: Inhibition of bovine pancreatic RNase A assessed as effect on tRNA degradation at 0.14 mM by agarose gel based assay. Summed up:
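Comparative gel: RNase A (stock 6.29 µM; 1.26 µM in figure) preincubated 3 h with compound (0.14 mM). Aliquots then mixed with yeast tRNA (5 mg/mL stock) for 30 min, run on 1.1% agarose gel, and residual tRNA viewed by ethidium bromide under UV.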

For test [3], the target named is T2, Ribonuclease pancreatic (Bos taurus). The experiment in a line: Inhibition of bovine pancreatic RNase A assessed as effect on tRNA degradation by agarose gel based assay. A digest of the protocol:
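Qualitative gel: RNase A (stock 6.87 µM; 1.37 µM in figure) preincubated 3 h with compound at three levels (0.10–0.31 or 0.13–0.40 mM). Aliquots then mixed with yeast tRNA (5 mg/mL stock) for 30 min, run on 1.1% agarose gel, and residual tRNA stained with ethidium bromide under UV.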

Test [4] has the same target. The experiment in a line: Inhibition of bovine pancreatic RNase A ribonucleolytic activity assessed as reduction of tRNA degradation at 0.32 mM by precipitation assay relative to control. More on the design: scale not given: the % may be the effect or the level left. Summed up:
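Bond precipitation assay: RNase A (1.10 µM) preincubated with compound (0.32 mM) 2 h at 37 °C. Then tRNA added in Tris-HCl pH 7.5 with 5 mM EDTA and 0.5 mg/mL HSA, 30 min at 25 °C. Quenched with ice-cold perchloric acid/uranyl acetate, 30 min on ice, centrifuged; supernatant A260 compared with control.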

In test [1], `Nc1ccn([C@@H]2O[C@H](CO)[C@@H](OP(=O)(O)O)[C@H]2O)c(=O)n1` displayed an inhibition constant Ki of 103 µM.
Still for that read-out and setting: the result for `O=c1ccn([C@@H]2O[C@H](CO)[C@@H](O)[C@H]2OP(=O)(O)O)c(=O)[nH]1` reads 7.1 µM.
Turning to `Cc1cn([C@H]2C[C@H](O)[C@@H](CN3CCCCC3)O2)c(=O)[nH]c1=O`, the outcome in test [2] and in test [3] was Active. In addition, the Activity in test [4] was 5%.
Take `O=c1ccn([C@@H]2O[C@H](CN3CCCCC3)[C@@H](O)[C@H]2O)c(=O)[nH]1`: the outcome in test [2] and in test [3] was Active. Also, the Activity in test [4] came to 12%.
Take `O=c1ccn([C@@H]2O[C@H](CN3CCCC3)[C@@H](O)[C@H]2O)c(=O)[nH]1`: the result in test [2] and in test [3] was Active. In addition, the Activity in test [4] came to 12%.
Take `O=c1ccn([C@@H]2O[C@H](CN3CCOCC3)[C@@H](O)[C@H]2O)c(=O)[nH]1`: the outcome in test [2] and in test [3] was Active. Also, the Activity in test [4] stood at 12%.
In the case of `O=c1ccn([C@@H]2O[C@H](CO)[C@@H](OP(=O)(O)O)[C@H]2O)c(=O)[nH]1`, the Ki in test [1] was determined as 82 µM.
On the same count and under the same terms, the result for `O=c1ccn([C@@H]2O[C@H](CO)[C@@H](OP(=O)(O)O)[C@@H]2O)c(=O)[nH]1` reads 6 µM.
For `CCOC(=O)C1CCN(C[C@H]2O[C@@H](n3ccc(=O)[nH]c3=O)[C@H](O)[C@@H]2O)CC1`, the result in test [3] was Active. In addition, the inhibition constant Ki in test [1] stood at 77 µM. Also, the Activity in test [4] came out at 30%.
In test [1], `Cc1cn([C@H]2C[C@H](O)[C@@H](COP(=O)(O)OP(=O)(O)O[C@H]3[C@@H](O)[C@H](n4cnc5c(N)ncnc54)O[C@@H]3CO)O2)c(=O)[nH]c1=O` gave a Ki of 0.041 µM.
`Cc1cn([C@H]2C[C@H](O)[C@@H](CN3CCCC3)O2)c(=O)[nH]c1=O`: the outcome in test [2] and in test [3] was Active. For the same compound, the Activity in test [4] came to 5%.

(Values after ChEMBL document CHEMBL1140896, “Morpholino, piperidino, and pyrrolidino derivatives of pyrimidine nucleosides as inhibitors of ribonuclease A: synthesis, biochemical, and crystallographic evaluation” (J Med Chem, 2009).)
